Laboratory results reported in ChEMBL document CHEMBL1926532, “Bioactive myrsinol diterpenoids from the roots of Euphorbia prolifera” (J Nat Prod, 2011).

Legend:
SH-SY5Y [1] = assay: Neuroprotective activity against MPP+-induced human SH-SY5Y cell death assessed as cell viability at 10 uM pretreated for 2 hrs prior to MPP+ induction by MTT assay relative to control; assay type: functional; details: read-out: Activity
Procedure, shortened: (§1)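 SH-SY5Y cells in DMEM with 10% FBS and penicillin/streptomycin at 37 °C, 5% CO2. Detached with 1 mM EGTA in PBS for 15 min, seeded at 1 × 10^4 cells/well, grown 24 h. Pretreated 2 h with compound (3, 10, 30 μM), then MPP+ medium. MTT (0.5 mg/mL final) added for 4 h; formazan read at 490 nm. Viability expressed against vehicle control (100). Triplicates, mean ± SEM, ANOVA/Student–Newman–Keuls.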

SH-SY5Y [2] = assay: Neuroprotective activity against MPP+-induced human SH-SY5Y cell death assessed as cell viability at 30 uM pretreated for 2 hrs prior to MPP+ induction by MTT assay relative to control; assay type: functional; details: read-out: Activity; procedure, shortened: as §1
SH-SY5Y [3] = assay: Neuroprotective activity against MPP+-induced human SH-SY5Y cell death assessed as cell viability at 3 uM pretreated for 2 hrs prior to MPP+ induction by MTT assay relative to control; assay type: functional; details: read-out: Activity; procedure, shortened: as §1
SH-SY5Y [4] = assay: Cytotoxicity against human SH-SY5Y cells assessed as cell viability at 3 to 30 uM by MTT assay; assay type: cell-based

Row | Compound | viability at 10 µM (SH-SY5Y [1]) | viability at 30 µM (SH-SY5Y [2]) | viability at 3 µM (SH-SY5Y [3]) | Activity (SH-SY5Y [4])
1 | C=C(C)[C@H]1C=C[C@@H](OC(C)=O)[C@@]23CO[C@@](C)([C@H](OC(=O)c4ccccc4)[C@@]4(OC(C)=O)C[C@H](C)[C@H](OC(=O)CC)[C@@H]4[C@H]2OC(C)=O)[C@H]13 [EUPHORBIAPROLIFERIN F] | 87.1% | 93.5% | 74.5% | 
2 | CCC(=O)O[C@@H]1[C@@H]2[C@@H](OC(C)=O)[C@@]34CO[C@@](C)([C@H](OC(=O)c5ccccc5)[C@@]2(OC(C)=O)C[C@@H]1C)[C@@H]3[C@@H](C(C)(C)OC(C)=O)C=CC4=O [EUPHORBIAPROLIFERIN D] | 71.3% | 88.6% | 68.7% | 
3 | CCC/C=C/C=C/C=C\CO[C@@H]1[C@@H](C)[C@]2(O)[C@@H]3C=C(C)C(=O)[C@H]3CC(CO)=C[C@H]2[C@@H]2C(C)(C)[C@]12OC(=O)C(C)C | 77.3% | 84.1% | 69.6% | 
4 | CC(=O)O[C@@H]1[C@H]2[C@@H](OC(=O)C(C)C)[C@@H](C)C[C@]2(OC(C)=O)[C@@H](OC(C)=O)[C@]2(C)OC[C@]13C(=O)C=C[C@H](C(C)(C)OC(C)=O)[C@@H]23 [EUPHORBIAPROLIFERIN C] | 75.4% | 81.3% | 68.3% | 
5 | CCCC(=O)O[C@@H]1[C@@H]2[C@@H](OC(C)=O)[C@@]34CO[C@@](C)([C@@H](OC(=O)c5ccccc5)[C@@]2(OC(C)=O)C[C@@]1(C)OC(=O)c1ccccc1)[C@@H]3[C@@H](C(C)(C)OC(C)=O)C=C[C@H]4OC(C)=O (relative stereo) [EUPHORBIAPROLIFERIN B] | 93.2% | 109% | 74.8% | Non-toxic
6 | CCC(=O)O[C@@H]1[C@@H]2[C@@H](OC(C)=O)[C@@]34CO[C@@](C)([C@@H](OC(=O)C(C)C)[C@@]2(OC(C)=O)C[C@@]1(C)OC(=O)C(C)C)[C@@H]3[C@@H](C(C)(C)OC(C)=O)C=C[C@H]4OC(C)=O (relative stereo) [EUPHORBIAPROLIFERIN A] | 83.5% | 92.7% | 75.1% | 
7 | CCC(=O)O[C@@H]1[C@@H]2[C@@H](OC(C)=O)[C@@]34CO[C@@](C)([C@@H](OC(=O)c5ccccc5)[C@@]2(OC(C)=O)C[C@@H]1C)[C@@H]3[C@@H](C(C)(C)OC(C)=O)C=C[C@H]4OC(C)=O [PROLIFERIN C] | 84.5% | 95.1% | 76.7% | Non-toxic
8 | C=C(C)[C@H]1C=C[C@@H](OC(=O)c2ccccc2)[C@@]23CO[C@@](C)([C@H](OC(=O)c4ccccc4)[C@@]4(OC(C)=O)C[C@H](C)[C@H](OC(C)=O)[C@@H]4[C@H]2OC(C)=O)[C@H]13 [EUPHORBIAPROLIFERIN H] | 89.8% | 99.4% | 83.6% | Non-toxic
9 | CCC(=O)O[C@@H]1[C@@H]2[C@@H](OC(=O)c3ccccc3)[C@@]3(COC(C)=O)[C@@H]([C@@H]4[C@H](C[C@H]3OC(C)=O)C4(C)C)[C@](C)(OC(C)=O)C(=O)[C@@]2(O)C[C@@H]1C | 70.3% | 78.5% | 61.5% | 
10 | CCC(=O)O[C@@H]1[C@@H]2[C@@H](OC(C)=O)[C@@]34CO[C@@](C)([C@@H](OC(=O)c5ccccc5)[C@@]2(OC(C)=O)C[C@@]1(C)OC(=O)C(C)C)[C@@H]3[C@@H](C(C)(C)OC(C)=O)C=C[C@H]4OC(C)=O [PROLIFERIN A] | 85.2% | 97.8% | 74.4% | Non-toxic
11 | C=C(C)[C@H]1C=C[C@@H](OC(=O)c2ccccc2)[C@@]23CO[C@@](C)([C@H](OC(=O)c4cccnc4)[C@@]4(OC(C)=O)C[C@H](C)[C@H](OC(=O)CC)[C@@H]4[C@@H]2OC(C)=O)[C@H]13 | 87.4% | 96.5% | 77.7% | Non-toxic
12 | CCC(=O)O[C@@H]1[C@@H]2[C@@H](OC(C)=O)[C@@]34CO[C@@](C)([C@@H](OC(=O)c5ccccc5)[C@@]2(OC(C)=O)C[C@@H]1C)[C@@H]3[C@@H]1[C@H](C[C@H]4OC(C)=O)C1(C)C [EUPHORBIAPROLIFERIN I] | 88.9% | 101% | 84.8% | Non-toxic
13 | C=C(C)[C@H]1C=C[C@@H](OC(=O)c2ccccc2)[C@@]23CO[C@@](C)([C@@H](OC(=O)c4ccccc4)[C@@]4(OC(C)=O)C[C@H](C)[C@H](OC(=O)CC)[C@@H]4[C@H]2OC(C)=O)[C@H]13 [EUPHORPROLITHERIN C] | 91.5% | 103% | 75.5% | Non-toxic
14 | CCC(=O)O[C@@H]1[C@@H]2[C@@H](OC(C)=O)[C@@]34CO[C@@](C)([C@@H](OC(=O)c5ccccc5)[C@@]2(OC(C)=O)C[C@@]1(C)OC(=O)c1ccccc1)[C@@H]3[C@@H](C(C)(C)OC(C)=O)C=C[C@H]4OC(C)=O [PROLIFERIN B] | 95.4% | 112% | 82.1% | Non-toxic
15 | Nc1nc2c(ncn2[C@@H]2O[C@H](CO)[C@@H](O)[C@H]2O)c(=O)[nH]1 [GUANOSINE] | 77.3% | 87.3% | 68.1% | 
16 | CC(=O)O[C@@H]1[C@@H]2[C@@H](OC(C)=O)[C@@]34CO[C@@](C)([C@H](OC(=O)c5ccccc5)[C@@]2(O)C[C@@H]1C)[C@@H]3[C@@H]1[C@@H](C[C@]1(C)OC(C)=O)[C@@H](OC(=O)c1ccccc1)C4=O [EUPHORBIAPROLIFERIN E] | 76% | 82.1% | 67.1% | 
17 | C=C(C)[C@H]1C=C[C@@H](OC(=O)c2ccccc2)[C@@]23CO[C@@](C)([C@H](OC(C)=O)[C@@]4(OC(C)=O)C[C@H](C)[C@H](OC(=O)CC)[C@@H]4[C@@H]2OC(C)=O)[C@H]13 | 86.5% | 94.2% | 78.1% | 
18 | CCCC(=O)O[C@@H]1[C@@H]2[C@@H](OC(C)=O)[C@@]34CO[C@@](C)([C@@H](OC(=O)c5ccccc5)[C@@]2(OC(C)=O)C[C@@H]1C)[C@@H]3[C@@H]1[C@H](C[C@H]4OC(C)=O)C1(C)C [EUPHORBIAPROLIFERIN J] | 89.2% | 104% | 79.8% | Non-toxic
19 | C=C(C)[C@H]1C=C[C@@H](OC(C)=O)[C@@]23CO[C@@](C)([C@H](OC(C)=O)[C@@]4(OC(C)=O)C[C@H](C)[C@H](OC(=O)CC)[C@@H]4[C@H]2OC(C)=O)[C@H]13 [EUPHORBIAPROLIFERIN G] | 78.3% | 88.7% | 65.6% | 
20 | CCC(=O)O[C@@H]1[C@@H]2[C@@H](OC(C)=O)[C@@]34CO[C@@](C)([C@@H](OC(=O)c5ccccc5)[C@@]2(OC(C)=O)C[C@@]1(C)OC(C)=O)[C@@H]3[C@@H](C(C)(C)OC(C)=O)C=C[C@H]4OC(C)=O [EUPHORPROLITHERIN B] | 81.7% | 92.2% | 70.3% | 
